From ChEMBL document CHEMBL3525950, “Autoinhibition of CYP3A4 leads to important role of CYP2C8 in imatinib metabolism: variability in CYP2C8 activity may alter plasma concentrations and response” (Drug Metab Dispos, 2013)

What was measured:
CYP2D6 = test: Fraction unbound in human liver microsomes containing CYP2D6 after 60 mins; format: ADME
Cytochrome P450 3A5 [1] = molecular target: T1, Cytochrome P450 3A5 (Homo sapiens, UniProt P20815); test: Activity of human recombinant CYP3A5 in supersomes assessed as enzyme-mediated drug metabolism at 0.05 to 0.1 uM after 30 mins by LC/MS analysis; format: ADME; conditions: 0.5 h
T1 sequence (P20815 whole entry): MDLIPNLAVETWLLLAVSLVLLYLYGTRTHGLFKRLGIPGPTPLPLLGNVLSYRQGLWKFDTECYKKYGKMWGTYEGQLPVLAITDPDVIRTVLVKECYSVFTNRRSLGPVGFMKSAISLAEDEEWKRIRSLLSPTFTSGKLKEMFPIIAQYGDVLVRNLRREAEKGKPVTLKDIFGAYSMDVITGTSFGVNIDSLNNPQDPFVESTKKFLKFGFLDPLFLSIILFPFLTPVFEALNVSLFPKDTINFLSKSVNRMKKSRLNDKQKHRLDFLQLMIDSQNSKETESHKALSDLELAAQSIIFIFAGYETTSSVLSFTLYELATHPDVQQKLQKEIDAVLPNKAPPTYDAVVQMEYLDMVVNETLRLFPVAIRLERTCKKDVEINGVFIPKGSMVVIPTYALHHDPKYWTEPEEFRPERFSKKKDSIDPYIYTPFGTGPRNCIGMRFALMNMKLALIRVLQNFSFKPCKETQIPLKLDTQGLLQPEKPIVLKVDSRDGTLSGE
Outline: (§1)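 Recombinant P450 (CYP1A2 50, CYP2C8 158, CYP2D6 72, CYP3A4 66, CYP3A5 50 pmol/ml; 0.5 mg/ml protein) incubated with 0.1 µM N-DMI, and also 0.05 µM with CYP2C8/3A4/3A5. Run in 0.1 M sodium phosphate pH 7.4 with 1 mM NADPH at 37°C, in triplicate. N-DMI depletion was followed by LC-MS/MS; k_dep was fitted over 0–30 min and CLint = k_dep/[P450].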

CYP2C8 = test: Fraction unbound in human liver microsomes containing CYP2C8 after 60 mins; format: ADME
Cytochrome P450 1A2 [2] = molecular target: T2, Cytochrome P450 1A2 (Homo sapiens, UniProt P05177); test: Activity of human recombinant CYP1A2 in supersomes assessed as intrinsic clearance for enzyme-mediated drug metabolism by LC/MS analysis
T2 sequence (P05177 whole entry): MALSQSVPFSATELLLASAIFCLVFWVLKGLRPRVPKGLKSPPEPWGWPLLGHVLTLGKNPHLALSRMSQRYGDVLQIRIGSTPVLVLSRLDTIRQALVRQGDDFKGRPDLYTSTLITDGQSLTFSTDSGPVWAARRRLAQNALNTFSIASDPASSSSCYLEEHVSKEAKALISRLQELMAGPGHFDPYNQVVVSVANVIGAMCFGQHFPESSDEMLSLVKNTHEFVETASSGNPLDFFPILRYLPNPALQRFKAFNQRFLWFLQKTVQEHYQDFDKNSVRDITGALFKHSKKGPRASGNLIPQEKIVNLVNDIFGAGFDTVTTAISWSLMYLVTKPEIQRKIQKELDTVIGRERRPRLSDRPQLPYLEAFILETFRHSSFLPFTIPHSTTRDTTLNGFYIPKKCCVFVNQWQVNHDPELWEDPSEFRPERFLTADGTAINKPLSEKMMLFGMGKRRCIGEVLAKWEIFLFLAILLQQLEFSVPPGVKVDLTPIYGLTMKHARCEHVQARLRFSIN

Cytochrome P450 2C8 [3] = molecular target: T3, Cytochrome P450 2C8 (Homo sapiens, UniProt P10632); test: Activity of human recombinant CYP2C8 in supersomes assessed as intrinsic clearance for enzyme-mediated drug metabolism by LC/MS analysis; format: ADME
T3 sequence (P10632 whole entry): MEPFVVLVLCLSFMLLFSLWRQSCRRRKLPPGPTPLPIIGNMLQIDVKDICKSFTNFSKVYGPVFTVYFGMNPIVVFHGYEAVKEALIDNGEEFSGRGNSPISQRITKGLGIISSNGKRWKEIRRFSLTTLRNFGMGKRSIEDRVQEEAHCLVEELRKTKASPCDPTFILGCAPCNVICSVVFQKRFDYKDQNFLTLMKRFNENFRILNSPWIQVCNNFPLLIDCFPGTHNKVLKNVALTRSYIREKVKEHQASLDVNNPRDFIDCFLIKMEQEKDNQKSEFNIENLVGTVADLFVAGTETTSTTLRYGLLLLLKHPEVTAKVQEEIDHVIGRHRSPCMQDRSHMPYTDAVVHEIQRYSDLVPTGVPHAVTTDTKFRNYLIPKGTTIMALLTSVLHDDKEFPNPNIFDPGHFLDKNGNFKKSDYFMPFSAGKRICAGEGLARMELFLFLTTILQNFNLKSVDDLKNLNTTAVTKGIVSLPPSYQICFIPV
Outline: (§2)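 N-DMI formation kinetics: imatinib 0.10–320 µM with CYP2C8 (33 pmol/ml, 4 min), CYP3A4 (13 pmol/ml, 3 min) or CYP3A5 (10 pmol/ml, 30 min), 0.1 mg/ml protein. Run in phosphate pH 7.4 with 1 mM NADPH at 37°C, in triplicate, read by LC-MS/MS. Fits used substrate-inhibition (CYP2C8, CYP3A4) or Michaelis–Menten (CYP3A5) models; CLint = Vmax/Km.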

CYP3A4 = test: Fraction unbound in human liver microsomes containing CYP3A4 after 60 mins; format: ADME
Cytochrome P450 1A2 [4] = molecular target: T2, Cytochrome P450 1A2; test: Activity of human recombinant CYP1A2 in supersomes assessed as enzyme-mediated drug metabolism at 0.05 to 0.1 uM after 30 mins by LC/MS analysis; format: ADME; conditions: 0.5 h; outline: as §1
Cytochrome P450 2C8 [5] = molecular target: T3, Cytochrome P450 2C8; test: Activity of human recombinant CYP2C8 in supersomes assessed as enzyme-mediated drug metabolism at 0.05 to 0.1 uM after 30 mins by LC/MS analysis; format: ADME; conditions: 0.5 h; outline: as §1
Cytochrome P450 3A4 [6] = molecular target: T4, Cytochrome P450 3A4 (Homo sapiens, UniProt P08684); test: Activity of human recombinant CYP3A4 in supersomes assessed as intrinsic clearance for enzyme-mediated drug metabolism by LC/MS analysis; format: ADME; outline: as §2
T4 sequence (P08684 whole entry): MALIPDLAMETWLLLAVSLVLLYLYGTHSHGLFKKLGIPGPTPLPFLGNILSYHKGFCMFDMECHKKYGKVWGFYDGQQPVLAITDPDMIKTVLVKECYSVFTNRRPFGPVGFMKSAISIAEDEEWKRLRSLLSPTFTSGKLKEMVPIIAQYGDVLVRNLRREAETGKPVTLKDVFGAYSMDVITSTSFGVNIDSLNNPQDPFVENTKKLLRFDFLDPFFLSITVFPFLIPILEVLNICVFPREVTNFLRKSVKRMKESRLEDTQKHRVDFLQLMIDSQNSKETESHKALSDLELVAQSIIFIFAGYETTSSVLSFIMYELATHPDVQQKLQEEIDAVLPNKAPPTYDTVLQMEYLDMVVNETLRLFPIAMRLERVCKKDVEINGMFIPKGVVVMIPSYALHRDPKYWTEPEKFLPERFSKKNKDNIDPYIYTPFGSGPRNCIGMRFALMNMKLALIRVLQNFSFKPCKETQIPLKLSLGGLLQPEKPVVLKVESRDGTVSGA

Cytochrome P450 3A4 [7] = molecular target: T4, Cytochrome P450 3A4; test: Activity of human recombinant CYP3A4 in supersomes assessed as enzyme-mediated drug metabolism at 0.05 to 0.1 uM after 30 mins by LC/MS analysis; format: ADME; conditions: 0.5 h; outline: as §1
Cytochrome P450 2D6 [8] = molecular target: T5, Cytochrome P450 2D6 (Homo sapiens, UniProt P10635); test: Activity of human recombinant CYP2D6 in supersomes assessed as intrinsic clearance for enzyme-mediated drug metabolism by LC/MS analysis
T5 sequence (P10635 whole entry): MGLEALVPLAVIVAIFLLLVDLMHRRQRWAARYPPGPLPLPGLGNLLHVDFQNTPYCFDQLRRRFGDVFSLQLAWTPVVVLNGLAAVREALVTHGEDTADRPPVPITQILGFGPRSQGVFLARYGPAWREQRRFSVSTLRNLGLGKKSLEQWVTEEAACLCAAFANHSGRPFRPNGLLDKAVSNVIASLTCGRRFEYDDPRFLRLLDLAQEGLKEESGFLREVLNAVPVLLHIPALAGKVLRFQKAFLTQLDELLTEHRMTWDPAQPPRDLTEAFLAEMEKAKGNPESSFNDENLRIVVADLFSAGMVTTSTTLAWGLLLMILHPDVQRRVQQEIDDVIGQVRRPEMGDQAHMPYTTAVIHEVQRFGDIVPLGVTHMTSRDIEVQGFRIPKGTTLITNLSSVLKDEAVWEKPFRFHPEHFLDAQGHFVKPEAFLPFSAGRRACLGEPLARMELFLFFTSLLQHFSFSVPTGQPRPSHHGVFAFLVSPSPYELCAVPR

CYP3A5 = test: Fraction unbound in human liver microsomes containing CYP3A5 after 60 mins; format: ADME
Cytochrome P450 2D6 [9] = molecular target: T5, Cytochrome P450 2D6; test: Activity of human recombinant CYP2D6 in supersomes assessed as enzyme-mediated drug metabolism at 0.05 to 0.1 uM after 30 mins by LC/MS analysis; format: ADME; conditions: 0.5 h; outline: as §1
CYP1A2 = test: Fraction unbound in human liver microsomes containing CYP1A2 after 60 mins; format: ADME
Cytochrome P450 3A5 [10] = molecular target: T1, Cytochrome P450 3A5; test: Activity of human recombinant CYP3A5 in supersomes assessed as intrinsic clearance for enzyme-mediated drug metabolism by LC/MS analysis; format: ADME; outline: as §2
[11] = Oral bioavailability in chronic myeloid leukemia patient; format: ADME, organism-based; conditions: human, in vivo
[12] = Cmax in chronic myeloid leukemia patient at 400 mg, qd by multiple dose study; format: ADME, organism-based; design: dose 400 mg; conditions: human, in vivo

fraction unbound at 1 h (CYP2D6) | Drug metabolism (Cytochrome P450 3A5 [1]) | fraction unbound at 1 h (CYP2C8) | CL (Cytochrome P450 1A2 [2]) | CL (Cytochrome P450 2C8 [3]) | fraction unbound at 1 h (CYP3A4) | Drug metabolism (Cytochrome P450 1A2 [4]) | Drug metabolism (Cytochrome P450 2C8 [5]) | CL (Cytochrome P450 3A4 [6]) | Drug metabolism (Cytochrome P450 3A4 [7]) | CL (Cytochrome P450 2D6 [8]) | fraction unbound at 1 h (CYP3A5) | Drug metabolism (Cytochrome P450 2D6 [9]) | fraction unbound at 1 h (CYP1A2) | CL (Cytochrome P450 3A5 [10]) | bioavailability [11] | Cmax [12] | Compound
0.8 | metabolite_not_detected | 0.8 | 0.03 µL/min | 0.06 µL/min | 0.8 | metabolite_not_detected | metabolite_detected | 0.5 µL/min | metabolite_detected | 0.05 µL/min | 0.8 | metabolite_not_detected | 0.8 | 0.09 µL/min |  |  | CS(=O)(=O)O.Cc1ccc(NC(=O)c2ccc(CN3CCNCC3)cc2)cc1Nc1nccc(-c2cccnc2)n1
 |  |  |  |  |  |  |  |  |  |  |  |  |  |  | > 97% | 2200 ng/mL | CS(=O)(=O)O.Cc1ccc(NC(=O)c2ccc(CN3CCN(C)CC3)cc2)cc1Nc1nccc(-c2cccnc2)n1 [IMATINIB MESYLATE]
